Assay outcomes as filed in PubChem BioAssay.
Pf gamet viab = kills late stage P. falciparum gametocytes | P. falciparum stage V gametocytes, ATP luminescence, 24 h | inhibition, % at 10.9 µM | 150,000 compounds, 0.065% hits | AID 743093;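 active = inhibition above the mean plus 3 SD of compounds within the control limits, set per campaign, cut at about 38% in these data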;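 note: 0% = DMSO wells and 100% = medium only without gametocytes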
L929 necroptosis = blocks zVAD induced death of L929 cells | viability rescue, % at 10 µM | 220,000 compounds, 0.38% hits | L929 zVAD necroptosis rescue, ATP luminescence, 24 h; with zVAD 60 µM;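 active = activation, scaled between plate controls, above about 75%, limit read from the data; inactive = activation under that limit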;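 note: 0% = zVAD with DMSO and 100% = DMSO alone without zVAD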
Wee1 stabilizer = inhibitors of human Wee1 degradation; HeLa Luc-Wee1K328M stability, luciferase luminescence; 100% = proteasome inhibitor MG132 effect; reporter increase, % at 5 µM; 220,000 compounds, 1.2% hits;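 active = activation above the mean of all tested compounds plus 3 SD, set per screening run, cut at about 8.8% in these data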;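 note: cells exposed to compound for 20 h before luminescence read; 0% = DMSO alone and 100% = MG132 at 30 µM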
RBBP9 inh = inhibitors of human serine hydrolase RBBP9; O75884; recombinant RBBP9, FP-Rh probe fluorescence polarization; inhibition, % at 7.94 µM; 220,000 compounds, 0.2% hits; AID 1515;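 active = inhibition above the campaign mean of all tested compounds plus 3 SD, cut at about 14% in these data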;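 note: plate controls were DMSO wells with RBBP9 for no effect and wells lacking RBBP9 protein for full effect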
Target sequence (O75884 whole entry, looked up): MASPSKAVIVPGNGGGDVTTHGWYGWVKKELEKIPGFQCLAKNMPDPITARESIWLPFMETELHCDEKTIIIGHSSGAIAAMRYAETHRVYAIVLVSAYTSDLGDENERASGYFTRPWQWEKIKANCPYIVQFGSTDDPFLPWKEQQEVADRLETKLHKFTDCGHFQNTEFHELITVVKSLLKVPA
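Test system – recombinant human RBBP9 · Input – RBBP9 2.5 µM in dispensing solution, pre-mixing · Medium – Tris buffer pH 8.0, NaCl, Pluronic · Schedule – preincubation 30 min plus labeling 45 min at 25 °C · Measured by – fluorescence polarization · Measure – % inhibition · Controls – DMSO and no-protein wells · Replicates – one well per compound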
TNF necrop inh = inhibitors of TNF-alpha induced necroptosis in Jurkat FADD-/- cells | 220,000 compounds, 0.068% hits | Jurkat FADD-/- TNF necroptosis rescue, ATP luminescence, 24 h; 0 = TNF only, 100 = no-TNF cells | activation (protection from cell death), % at 10 µM;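 active = activation, meaning protection from cell death, of at least 50% relative to plate controls; inactive = activation below 50%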;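 note: necroptosis triggered by 40 ng/mL TNF-alpha added together with compound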
Calpain2 inh = blocks pig calpain II enzyme activity | purified calpain II, fluorogenic peptide substrate, 30 min | inhibition, % at 16 µM | 220,000 compounds, 0.37% hits;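 active = inhibition above about 50%, limit read from the data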
Numbers without * were called inactive; i = inactive; nt = not tested or not shown. Rows were chosen to be rich in hits. Some 2.1% of all compounds tested hit in one or more screens of this group.

SMILES | Pf gamet viab | L929 necroptosis | Wee1 stabilizer | RBBP9 inh | TNF necrop inh | Calpain2 inh
COc1ccc(C(=O)Nc2ccc(-c3ccc(C)o3)cc2)cc1S(=O)(=O)N1CCOCC1 | nt | 84* | 0 | -19 | -11 | -161
N#Cc1cnc(N)c(Br)c1 | nt | 10 | 11* | -3 | 0 | -6
Cc1ccc(C)c(N(C(=O)Cc2cccs2)C(C(=O)NC2CCCC2)c2ccc(C)o2)c1 (stereo not drawn) | nt | 0 | 0 | -7 | -3 | 53*
O=C1c2ccsc2SCCN1Cc1ccccc1 | nt | 1 | -1 | 3 | 70* | 5
Cc1ccc(NC(=S)/C(=C(\[O-])c2ccc(F)cc2)[n+]2ccccc2)cc1 | 39* | 1 | -3 | -7 | 1 | -26
COc1ccc(NC(=O)c2ccc(OC(=S)N(C)c3ccc(OC)cc3)cc2)cc1 | nt | 0 | 0 | -2 | 68* | -7
COc1ccc(N2CCN(C(=O)CNS(=O)(=O)c3ccc(C)cc3)CC2)cc1 | 15 | 3 | 3 | -4 | 0 | -48
CCOc1ccccc1NC(=O)C1COc2ccccc2O1 (stereo not drawn) | 4 | nt | nt | nt | nt | nt
Oc1ccc(C[C@@H]2CNC(=S)N2CCCCC2CCCCC2)cc1 | 17 | -1 | -2 | -2 | -1 | 51*
Nc1nonc1C(=O)N/N=C/c1cc(Br)ccc1O | -34 | 51 | 0 | -5 | -11 | -36
COc1ccc(-n2cnc3cc(NS(=O)(=O)c4ccccc4)ccc32)cc1 | 1 | -1 | 3 | -6 | 53* | 29
O=C(/C=C/c1ccc[nH]1)c1ccccc1 | 23 | 13 | -2 | -9 | 1 | -30
CN1C2=NCCN2C(=O)c2ccccc21 | nt | -1 | -1 | -13 | 1 | -12
CC(OC(=O)CCc1nc2ccccc2[nH]c1=O)c1ccccc1 (stereo not drawn) | -12 | 0 | 11* | -8 | -1 | -34
CCOC(=O)Nc1ccc2c(c1)N(C(=O)N1CCN(C)CC1)c1ccccc1CC2 | 10 | -1 | 0 | -5 | 2 | -7
CCOc1ccc(S(=O)(=O)N2CCCC2)cc1 | 40* | 1 | 0 | -6 | 0 | -14
CCOC(=O)c1c(NC(=O)CN2C(=O)NC3(CCC(C)CC3)C2=O)sc(C)c1-c1ccc(C)cc1 (stereo not drawn) | 4 | 5 | 0 | -1 | 0 | -5
COc1ccc(-c2ccnc3nc(N4CCOCC4)nn23)cc1 | 19 | 2 | -4 | -2 | -2 | i
CCN(CC(=O)NC(C)(C)C)C(=O)C(c1ccccc1)c1ccccc1 | -7 | -1 | 7 | -3 | -1 | 19
CC(=O)c1ccc(-n2c(-c3cc(-c4ccsc4)n[nH]3)n[nH]c2=S)cc1 | 10 | 6 | -1 | -6 | 0 | -24
CCC(C(=O)Nc1cccnc1Cl)c1ccccc1 (stereo not drawn) | 4 | nt | nt | nt | nt | nt
CCOc1cc(CNn2nnnc2N)cc(Cl)c1OCC(=O)NC(C)(C)C | -16 | 0 | 0 | -2 | -1 | -15
CCOc1ccccc1C(=O)Nc1ccc2c(c1)C(=O)NC2=O | 12 | nt | nt | nt | nt | nt
CCCCCCNC(=O)N[C@H](C(=O)NCCC[C@H]1CN2C(=NC[C@H]2C)N1CCC(c1ccccc1)c1ccccc1)C(C)O (stereo partly drawn) | nt | 0 | nt | nt | 0 | -15
COc1ccccc1C(=O)Nc1ccc(C(=O)c2ccccc2)cc1 | 9 | 2 | 0 | -13 | 0 | 67*
SMILES | Pf gamet viab | L929 necroptosis | Wee1 stabilizer | RBBP9 inh | TNF necrop inh | Calpain2 inh
CC(NS(=O)(=O)c1ccccc1)C1COc2ccccc2O1 (stereo not drawn) | 1 | -1 | 13* | 0 | 1 | 1
O=c1c2ccccc2nc(SCc2cn3ccsc3n2)n1-c1ccccc1F | nt | 0 | 0 | -7 | -12 | 52*
O=C1C[C@@H]2c3c(cccc3CN1Cc1ccc(Cl)cc1)C[C@@H](O)[C@H]2O | -10 | nt | nt | nt | nt | nt
Cc1ccc(CNS(=O)(=O)c2ccc3c(c2)n(C)c(=O)c(=O)n3C)cc1 | 19 | -1 | 10* | -10 | -1 | -52
CC(C)C(=O)NC(=S)Nc1ccccc1N1CCN(C(=O)c2ccccc2)CC1 | -2 | 1 | 10* | -7 | 0 | 21
CCOC(=O)N1CCN(C(=O)c2cc3c(s2)-c2ccccc2OC3)CC1 | nt | 0 | -1 | 2 | 0 | -486
O=C(O)C(Oc1ccc2c3c(c(=O)oc2c1)CCC3)c1ccccc1 (stereo not drawn) | 2 | 0 | -1 | -6 | -1 | -86
CCOCCCNC(=O)C(c1ccc(C)cc1)N(Cc1cccs1)C(=O)CNC(C)=O (stereo not drawn) | 25 | nt | 1 | -4 | -1 | -5
COc1ccc(-c2nc(C#N)c(NCCCN(C)C)o2)cc1OC | nt | 1 | -1 | 7 | 0 | i
CCCN(CCC)C(=S)NC(=O)c1ccc(-c2ccccc2)cc1 | nt | 0 | 2 | -6 | -4 | 50*
CCCCC/C(=N\NC(=O)Nc1ccccc1)c1ccccc1 | 9 | 8 | 9.2* | -7 | 0 | 10
c1ccc(CSc2ccc(-c3ccccn3)nn2)nc1 | -15 | 61 | 9.7* | -7 | 2 | -10
COc1ccc(C(=O)CSc2nc(C(C)(C)C)nc3ccccc23)cc1 | 9 | 6 | 2 | -11 | -1 | 53*
Cc1ccc(NC(=O)c2cc3ccccc3o2)cc1S(=O)(=O)N(C)C | 2 | 1 | 3 | 2 | -2 | 9
NCCOc1ccccc1-c1ccccc1 | -8 | -1 | 5 | 7 | -9 | 1
COCc1nnc(NS(=O)(=O)c2ccc(NC(C)=O)cc2)s1 | 7 | 2 | 9.9* | -2 | 0 | -12
O=c1[nH]c2ccccc2nc1N1CCOCC1 | nt | 1 | 2 | -6 | -1 | 6
COc1ccc(-n2ncc(C(=O)N3CCN(c4ccc(F)cc4)CC3)c2C)cc1 | -5 | 0 | 4 | -8 | 1 | -19
O=C(NCc1cccnc1)C1CCC(CNS(=O)(=O)c2ccc(Cl)cc2)CC1 (stereo not drawn) | nt | 1 | -1 | 4 | 2 | 55*
Cc1ccc(C)c(NC(=O)C(=O)NCCc2c[nH]c3ccccc23)c1 | -1 | 7 | 3 | 3 | 1 | -18
CC(=O)Nc1ccccc1C(=O)C(=O)Nc1cccc(C(=O)NCC2CCCO2)c1 (stereo not drawn) | -7 | 2 | 4 | -6 | 0 | 93*
Cc1ccc2nc(-c3ccccc3O)c(Nc3ccc4c(c3)OCCO4)n2c1 | -2 | nt | -1 | -4 | -2 | -255
